Data from ChEMBL document CHEMBL5715951, “Synergistic Reactivation of Latent HIV Expression by Ingenol-3-Angelate, PEP005, Targeted NF-kB Signaling in Combination with JQ1 Induced p-TEFb Activation” (PLoS Pathog, 2015).
Calls of active or inactive are those of the source. No cut-off for these calls is given here.

Key:
J-Lat A1 [1] = assay: Anti retroviral activity against human J-Lat A1 cells harboring a single copy of latent HIV LTR assessed as HIV reactivation at 5 ng/ml incubated for 24 hrs by flow cytometry analysis; type: functional, cell-based
Outline: (§1)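 J-Lat A1 cells (single latent LTR-GFP copy) treated 24 h at fixed levels (10 nM PEP005, 500 nM SAHA, 2 μM JQ1/GSK343/Prostratin, 10 ng/ml TNF, 5 ng/ml PMA); percentage GFP-positive cells by flow cytometry.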

J-Lat A1 [2] = assay: Anti retroviral activity against human J-Lat A1 cells harboring a single copy of latent HIV LTR assessed as HIV reactivation at 2 uM incubated for 24 hrs by flow cytometry analysis; type: functional, cell-based; outline: as §1
[3] = Inhibition of PKCtheta/PKCdelta in HIV infected human J-Lat A cells assessed as reduction of PEP005 induced disruption of HIV latency treated at 2.5 nM relative to control; design: species or system J-Lat A1; scale not given: the % may be the effect or the level left; conditions: condition hiv infection
[4] = Inhibition of PKCtheta/PKCdelta in HIV infected human J-Lat A cells assessed as reduction of HIV latent reactivation treated at 6 nM in presence of PKC inhibitor relative to control; design: species or system J-Lat A1; scale not given: the % may be the effect or the level left; conditions: condition hiv infection
Outline: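 J-Lat A1 cells got 6 nM PEP005 together with 1, 2 or 5 μM PKCθ/δ inhibitor. HIV reactivation was read as GFP expression by RT-qPCR against PEP005-only cells. Data from at least 3 independent experiments in triplicate.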

CD4+ T cell [5] = assay: Induction of pro-inflammatory cytokine IL-6 expression in human CD4+ T cells at 6 to 12 nM for 24 to 72 hrs by RT-qPCR analysis; type: functional, cell-based; conditions: dose 6-12 nM, time 24-72 hrs
Outline: (§2)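 CD4+ T cells from healthy HIV-negative donors treated with 6 or 12 nM PEP005 for 24 or 72 h; TNF-α, IFN-γ, IL-2 and IL-6 mRNA quantified by RT-qPCR normalized to GAPDH.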

CD4+ T cell [6] = assay: Induction of cell cycle arrest in human CD4+ T cells assessed as accumulation of cells at S phase at 12 nM for 24 hrs BrdU ELISA analysis; type: functional, cell-based
Outline: (§3)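 U1, J-Lat A1 or healthy-donor CD4+ T cells treated 24 h with 12 nM PEP005; S-phase progression by BrdU incorporation ELISA; doxorubicin […] positive control.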

J-Lat A1 [7] = assay: Effect on NF kappaB/p65 expression in human […] at 12 nM upto 6 hrs by Western blotting analysis; type: functional, cell-based
Outline: (§4)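 One million J-Lat A1 cells incubated with 12 nM PEP005 up to 6 h; RIPA extracts with protease/phosphatase inhibitors; immunoblots for PKC isoforms, phospho-PKCδ/θ, NF-κB/p65 and phospho-IκBα (Ser32), β (Thr19/Ser23), ε (Ser18/22); band intensities by densitometry, three independent experiments.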

J-Lat A1 [8] = assay: Cytotoxicity against human J-Lat A1 cells harboring a single copy of latent HIV LTR assessed as cell viability at 2 to 40 nM by Live/Dead dye staining assay; type: functional, cell-based; conditions: dose 2-40 nM
Outline: (§5)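 J-Lat A1 cells exposed to PEP005 over 2–40 nM for 24 h; HIV reactivation as GFP expression by flow cytometry, fold versus untreated; viability by Live/Dead dye staining, flow cytometry.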

[9] = Binding affinity of NFkappa B to HIV LTR in human J-Lat A1 cells assessed as fold increase at 12 nM by ChIP-qPCR analysis; conditions: condition hiv infection
Outline: (§6)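 ChIP-qPCR on J-Lat A1 cells, 1x10^6 per sample, given 12 nM PEP005 with or without a PKCδ/θ inhibitor. Cells fixed in 1% formaldehyde and lysed in SDS/EDTA/Tris pH 8.1 buffer with protease inhibitors. Chromatin sonicated to 200–1500 bp. Immune complexes taken on protein A/G-agarose for 45 min, then reverse cross-linked overnight. NF-κB/p65 binding at HIV LTR read by SYBR qPCR. Data from at least 3 independent experiments in triplicate.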

CD4+ T cell [10] = assay: Induction of pro-inflammatory cytokine TNF-alpha expression in human CD4+ T cells at 6 to 12 nM for 24 to 72 hrs by RT-qPCR analysis; type: functional, cell-based; conditions: dose 6-12 nM, time 24-72 hrs; outline: as §2
[11] = Anti retroviral activity against human J-Lat A1 cells harboring a single copy of latent HIV LTR assessed as fold increase in HIV reactivation at 20 nM by flow cytometry analysis; type: functional; outline: as §5
CD4+ T cell [12] = assay: Induction of pro-inflammatory cytokine IFN-gamma expression in human CD4+ T cells at 6 to 12 nM for 24 to 72 hrs by RT-qPCR analysis; type: functional, cell-based; conditions: dose 6-12 nM, time 24-72 hrs; outline: as §2
[13] = target: T1, Inhibitor of nuclear factor kappa-B kinase subunit beta (Homo sapiens) (UniProt O14920); assay: Induction of IkappaB beta phosphorylation in human […] at 12 nM upto 6 hrs by Western blotting analysis; type: cell-based; conditions: J-Lat A1; outline: as §4
T1 sequence (whole entry): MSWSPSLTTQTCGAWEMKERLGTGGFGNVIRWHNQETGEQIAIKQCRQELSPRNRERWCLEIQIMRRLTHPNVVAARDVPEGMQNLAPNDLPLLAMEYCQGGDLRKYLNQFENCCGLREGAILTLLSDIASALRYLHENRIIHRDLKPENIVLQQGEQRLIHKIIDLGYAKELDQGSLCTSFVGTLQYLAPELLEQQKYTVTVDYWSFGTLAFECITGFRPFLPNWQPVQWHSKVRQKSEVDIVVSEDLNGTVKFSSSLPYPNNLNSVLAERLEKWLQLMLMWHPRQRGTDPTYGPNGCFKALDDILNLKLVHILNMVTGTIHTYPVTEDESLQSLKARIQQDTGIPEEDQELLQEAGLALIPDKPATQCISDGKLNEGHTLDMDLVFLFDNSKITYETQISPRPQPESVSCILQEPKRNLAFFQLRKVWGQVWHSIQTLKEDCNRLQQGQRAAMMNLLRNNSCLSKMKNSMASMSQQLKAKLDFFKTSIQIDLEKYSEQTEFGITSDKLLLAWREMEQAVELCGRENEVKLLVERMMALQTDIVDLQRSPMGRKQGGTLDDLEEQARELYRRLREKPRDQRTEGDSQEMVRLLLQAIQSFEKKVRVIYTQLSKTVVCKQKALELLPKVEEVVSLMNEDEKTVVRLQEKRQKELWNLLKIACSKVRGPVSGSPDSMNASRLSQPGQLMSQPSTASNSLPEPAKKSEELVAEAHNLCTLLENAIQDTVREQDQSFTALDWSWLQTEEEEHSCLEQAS

J-Lat A1 [14] = assay: Induction of cell cycle arrest in human J-Lat A1 cells assessed as accumulation of cells at S phase at 12 nM for 24 hrs BrdU ELISA analysis; type: functional, cell-based; outline: as §3
J-Lat A1 [15] = assay: Induction of PKC/NF-Kappa B pathway in human J-Lat A1 cells assessed as upregulation of PKC mu/D at 12 nM upto 6 hrs by Western blotting analysis; type: cell-based; outline: as §4
[16] = Cytotoxicity against human CD4+ T cells assessed as change in CD25 expression at 12 nM for 24 hrs by RT-qPCR analysis; type: toxicity, cell-based; conditions: cd4+ t cell, 0.012 µM
Outline: (§7)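 CD4+ T cells purified from uninfected donors, treated 24 h with 12 nM; total RNA extracted and CD38, CD69, CD25 and HLA-DR transcripts measured by RT-qPCR.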

[17] = Cytotoxicity against human CD4+ T cells assessed as change in CD38 expression at 12 nM for 24 hrs by RT-qPCR analysis; type: toxicity, cell-based; conditions: cd4+ t cell, 0.012 µM; outline: as §7
[18] = Binding affinity of NFkappa B to HIV LTR in human J-Lat A1 cells assessed as reduction in compound induced fold increase at 12 nM in presence of PKC inhibitor by ChIP-qPCR analysis relative to control; design: scale not given: the % may be the effect or the level left; conditions: condition hiv infection; outline: as §6
J-Lat A1 [19] = assay: Induction of PKC/NF-Kappa B pathway in human J-Lat A1 cells assessed as upregulation of PKC delta at 12 nM at 1 hr by Western blotting analysis; type: cell-based; outline: as §4
J-Lat A1 [20] = assay: Induction of PKC/NF-Kappa B pathway in human J-Lat A1 cells assessed as upregulation of PKC theta at 12 nM upto 6 hrs by Western blotting analysis; type: cell-based; outline: as §4
U1 [21] = assay: Anti retroviral activity against human U1 cells harbouring HIV genomes with Tat gene mutation assessed as fold increase in HIV reactivation at 6 nM by flow cytometry analysis; type: functional
[22] = Cytotoxicity against human CD4+ T cells assessed as change in CD69 expression at 12 nM for 24 hrs by RT-qPCR analysis; type: toxicity, cell-based; conditions: cd4+ t cell, 0.012 µM; outline: as §7
J-Lat A1 [23] = assay: Induction of PKC/NF-Kappa B pathway in human J-Lat A1 cells assessed as upregulation of PKC alpha at 12 nM upto 6 hrs by Western blotting analysis; type: cell-based; outline: as §4
J-Lat A1 [24] = assay: Anti retroviral activity against human J-Lat A1 cells harboring a single copy of latent HIV LTR assessed as HIV reactivation at 10 nM incubated for 24 hrs by flow cytometry analysis; type: functional, cell-based; outline: as §1
[25] = Induction of PKCtheta/PKCdelta phosphorylation at Ser676/Ser643 in human J-Lat A1 cells assessed as fold change measured after 30 mins; conditions: condition hiv infection, 0.5 h
CD4+ T cell [26] = assay: Induction of pro-inflammatory cytokine IL-2 expression in human CD4+ T cells at 6 to 12 nM for 24 to 72 hrs by RT-qPCR analysis; type: functional, cell-based; conditions: dose 6-12 nM, time 24-72 hrs; outline: as §2
U1 [27] = assay: Induction of cell cycle arrest in human U1 cells assessed as accumulation of cells at S phase at 12 nM for 24 hrs BrdU ELISA analysis; type: functional, cell-based; outline: as §3
J-Lat A1 [28] = assay: Anti retroviral activity against human J-Lat A1 cells harboring a single copy of latent HIV LTR assessed as HIV reactivation by flow cytometry analysis; type: functional, cell-based; conditions: dose 2-40 nM; outline: as §5
J-Lat A1 [29] = assay: Anti retroviral activity against human J-Lat A1 cells harboring a single copy of latent HIV LTR assessed as HIV reactivation at 500 nM incubated for 24 hrs by flow cytometry analysis; type: functional, cell-based; outline: as §1
J-Lat A1 [30] = assay: Anti retroviral activity against PEP005 treated human J-Lat A1 cells harboring a single copy of latent HIV LTR assessed as HIV reactivation at 2 uM followed by 6 nM of PEP005 incubated for 24 hrs by flow cytometry analysis; type: functional, cell-based
Outline: (§8)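 J-Lat A1 cells (RPMI1640, 10% FBS, 37°C, 5% CO2) exposed to 2 μM agent alone or combined with 6 nM PEP005 for 24 h; percentage of GFP-expressing cells by flow cytometry; Bliss independence model for synergy; ≥3 independent experiments in triplicate.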

J-Lat A1 [31] = assay: Anti retroviral activity against PEP005 treated human J-Lat A1 cells harboring a single copy of latent HIV LTR assessed as HIV reactivation at 2 uM incubated for 24 hrs by flow cytometry analysis; type: functional, cell-based; outline: as §8
U1 [32] = assay: Anti retroviral activity against PEP005 treated human U1 cells harbouring complete HIV genomes with Tat gene mutation assessed as fold increase in HIV reactivation at 2 uM followed by 6 nM of PEP005 incubated for 24 hrs by flow cytometry analysis; type: functional

CCCCCCCCCCCCCC(=O)O[C@@H]1[C@@H](C)[C@@]2(O)[C@@H](C=C(CO)C[C@]3(O)C(=O)C(C)=C[C@@H]23)[C@@H]2C(C)(C)[C@]12OC(C)=O
Activity (J-Lat A1 [1]): Active

CC(=O)O[C@@]12C[C@@H](C)[C@@]3(O)[C@@H](C=C(CO)C[C@]4(O)C(=O)C(C)=C[C@@H]34)[C@@H]1C2(C)C
Activity (J-Lat A1 [2]): Active

Cc1ccc(S(=O)(=O)/C=C/C#N)cc1
Activity [3]: 50%

C/C=C(/C)C(=O)O[C@H]1C(C)=C[C@]23C(=O)[C@@H](C=C(CO)[C@@H](O)[C@]12O)[C@H]1[C@@H](C[C@H]3C)C1(C)C [INGENOL MEBUTATE]
Activity [4]: >65%
Activity (CD4+ T cell [5]): inactive
Activity (CD4+ T cell [6]): inactive
Activity (J-Lat A1 [7]): inactive
Activity (J-Lat A1 [8]): inactive
fold change (FC) [9]: 6
Activity (CD4+ T cell [10]): inactive
fold change (FC) [11]: 7
Activity (CD4+ T cell [12]): inactive
Activity [13]: inactive
Activity (J-Lat A1 [14]): inactive
Activity (J-Lat A1 [15]): inactive
Activity [16]: Non-Toxic
Activity [17]: Non-Toxic
Activity [18]: >70%
Activity (J-Lat A1 [19]): Active
Activity (J-Lat A1 [20]): inactive
fold change (FC) (U1 [21]): 25
Activity [22]: Non-Toxic
Activity (J-Lat A1 [23]): inactive
Activity (J-Lat A1 [24]): Active
fold change (FC) [25]: 2
Activity (CD4+ T cell [26]): inactive
Activity (U1 [27]): inactive
Activity (J-Lat A1 [28]): Dose-Dependent Effect

O=C(CCCCCCC(=O)Nc1ccccc1)NO
Activity (J-Lat A1 [29]): Active

CCCc1cc(C)[nH]c(=O)c1CNC(=O)c1cc(-c2ccnc(N3CCN(C)CC3)c2)cc2c1cnn2C(C)C
Activity (J-Lat A1 [2]): inactive
Activity (J-Lat A1 [30]): Active

Cc1sc2c(c1C)C(c1ccc(Cl)cc1)=N[C@@H](CC(=O)OC(C)(C)C)c1nnc(C)n1-2
Activity (J-Lat A1 [31]): Active
Activity (J-Lat A1 [2]): Active
fold change (FC) (U1 [32]): 250
Activity (J-Lat A1 [30]): Active
